Measurements published in ChEMBL document CHEMBL1129249, “Synthesis and activity of a novel series of 3-biarylquinuclidine squalene synthase inhibitors” (J Med Chem, 1996).

Test system: Rattus norvegicus
Experiment: Inhibition of cholesterol biosynthesis from mevolanate after oral dosing to rat
Assay type: functional
Procedure, shortened: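 Rats were dosed orally, and cholesterol synthesis from mevalonate was then measured. ED50 (mg/kg) was derived from dose–response data and reported with 95% confidence limits.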

OC1(c2ccc(-c3ccncc3)cc2)CN2CCC1CC2 (stereo unspecified) showed an ED50 of 2.7 mg/kg.

Biological target: T1, Squalene synthase (Rattus norvegicus, UniProt Q02769)
T1 sequence (Q02769 whole entry): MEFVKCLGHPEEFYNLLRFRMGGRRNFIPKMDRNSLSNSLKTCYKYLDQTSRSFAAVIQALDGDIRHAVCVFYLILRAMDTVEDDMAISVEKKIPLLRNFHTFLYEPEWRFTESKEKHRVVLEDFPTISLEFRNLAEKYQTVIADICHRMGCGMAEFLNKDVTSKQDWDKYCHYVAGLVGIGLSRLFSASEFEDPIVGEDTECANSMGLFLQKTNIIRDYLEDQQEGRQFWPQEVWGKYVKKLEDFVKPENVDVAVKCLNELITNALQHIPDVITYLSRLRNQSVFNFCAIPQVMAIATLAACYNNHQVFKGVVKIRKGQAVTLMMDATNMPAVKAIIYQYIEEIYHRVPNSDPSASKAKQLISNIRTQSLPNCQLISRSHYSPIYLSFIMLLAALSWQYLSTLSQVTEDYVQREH
Experiment: In vitro inhibition against rat microsomal squalene synthase (SS)
Procedure, shortened: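 Squalene synthase came from rat microsomes. Inhibition was tested in phosphate buffer. IC50 values are from duplicate determinations (n = 2).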

OC1(CSc2ccc(-c3ccccc3)cc2)CN2CCC1CC2 (stereo unspecified) and OC1(CCc2ccc(-c3ccccc3)cc2)CN2CCC1CC2 (stereo unspecified) are within 1.5-fold of each other in IC50: 8 nM for the first, 7 nM for the second.

First: OC1(c2ccc(-c3ncccn3)cc2)CN2CCC1CC2 (stereo unspecified)
Second: OC1(c2ccc(-c3ccccn3)cc2)CN2CCC1CC2 (stereo unspecified)
The IC50 of the first is 8-fold lower: 30 nM for the first, 240 nM for the second.

O=S(=O)(NC1CN2CCC1CC2)c1ccc(-c2ccccc2)cc1 (stereo unspecified) and O=S(=O)(c1ccc(-c2ccccc2)cc1)C1CN2CCC1CC2 (stereo unspecified) cannot be ordered by IC50: over 2500 nM for the first, over 2500 nM for the second.

Compared with c1ccc(-c2ccc(CCC3CN4CCC3CC4)cc2)cc1 (stereo unspecified), c1ccc(-c2ccc(CC3CN4CCC3CC4)cc2)cc1 (stereo unspecified) is 5.4-fold higher in IC50: 5 nM for the first, 27 nM for the second.

Compared with OC1(COc2ccc(-c3ccccc3)cc2)CN2CCC1CC2 (stereo unspecified), [O-][S+](CC1(O)CN2CCC1CC2)c1ccc(-c2ccccc2)cc1 (stereo unspecified) is higher in IC50: 13 nM for the first, over 2500 nM for the second. The first is the more potent here.

Going from C1=C(c2ccc(-c3ccccc3)cc2)C2CCN1CC2 to c1ccc(-c2ccc(C3CN4CCC3CC4)cc2)cc1 (stereo unspecified), the IC50 falls from 18 nM to 11 nM (1.6-fold). The second is the more potent here.

First: OC(c1ccc(-c2ccccc2)cc1)C1CN2CCC1CC2 (stereo in doubt; 32)
Second: O=C(NC1CN2CCC1CC2)c1ccc(-c2ccccc2)cc1 (stereo unspecified)
The IC50 of the first is 2.1-fold higher: 2500 nM for the first, 1200 nM for the second. The second is the more potent here.

First: OC1(c2ccc(-c3ccccc3)cc2)CN2CCC1CC2 (stereo in doubt; 2a(+))
Second: OC1(c2ccc(-c3ccc(-c4ccccc4)cc3)cc2)CN2CCC1CC2 (stereo unspecified)
The IC50 of the first is 53-fold lower: 7 nM for the first, 370 nM for the second.

First: O=S(=O)(CC1(O)CN2CCC1CC2)c1ccc(-c2ccccc2)cc1 (stereo unspecified)
Second: OC1(c2ccc(-c3ccccc3)cc2)CN2CCC1CC2 (stereo in doubt; 2)
The IC50 of the first is higher: over 2500 nM for the first, 16 nM for the second.

Compared with OC1(c2ccc(-c3cnc4ccccc4c3)cc2)CN2CCC1CC2 (stereo unspecified), OC1(c2ccc(-c3ccccc3)cc2)CN2CCC1CC2 (stereo in doubt; 2a(-)) is 1.7-fold lower in IC50: 200 nM for the first, 121 nM for the second.

Going from OC1(c2ccc(-c3ccncc3)cc2)CN2CCC1CC2 (stereo unspecified) to OC1(c2ccc(-c3cccnc3)cc2)CN2CCC1CC2 (stereo unspecified), the IC50 rises from 161 nM to 270 nM (1.7-fold).

First: OC1(c2ccc(C3OCCCO3)cc2)CN2CCC1CC2 (stereo unspecified)
Second: OC1(c2ccc(C3CCCCC3)cc2)CN2CCC1CC2 (stereo unspecified)
The IC50 of the first is higher: over 2500 nM for the first, 190 nM for the second. The second is the more potent here.

Going from COC1(c2ccc(-c3ccccc3)cc2)CN2CCC1CC2 (stereo unspecified) to OC1(C#Cc2ccc(-c3ccccc3)cc2)CN2CCC1CC2 (stereo unspecified), the IC50 falls from over 2500 nM to 3 nM.

First: OC1(c2ccc(-c3cccs3)s2)CN2CCC1CC2 (stereo unspecified)
Second: OC1(c2ccc(-c3cccs3)cc2)CN2CCC1CC2 (stereo unspecified)
The IC50 of the first is higher: over 2500 nM for the first, 40 nM for the second. The second is the more potent here.

CC(C)=CCC/C(C)=C/CC/C(C)=C/COC1CN2CCC1CC2 (stereo unspecified) and CC(C)=CCC/C(C)=C/CC/C(C)=C/COCC1(O)CN2CCC1CC2 (stereo unspecified) are within 1.5-fold of each other in IC50: 70 nM for the first, 60 nM for the second.

Going from OC1(c2ccc(-c3ccc(F)cc3)cc2)CN2CCC1CC2 (stereo unspecified) to Oc1ccc(-c2ccc(C3(O)CN4CCC3CC4)cc2)cc1 (stereo unspecified), the IC50 rises from 18 nM to 132 nM (7.3-fold).

Going from C(=C\C1CN2CCC1CC2)/c1ccc(-c2ccccc2)cc1 (stereo unspecified) to C(=C/C1CN2CCC1CC2)/c1ccc(-c2ccccc2)cc1 (stereo unspecified), the IC50 rises from 4 nM to 580 nM (140-fold). The first is the more potent here.

Compared with OC1(c2ccc(-c3nccs3)cc2)CN2CCC1CC2 (stereo unspecified), OC1(c2ccc(-c3nc4ccccc4s3)cc2)CN2CCC1CC2 (stereo unspecified) is 5-fold lower in IC50: 30 nM for the first, 6 nM for the second.

First: OC1(c2cccc(-c3ccccc3)c2)CN2CCC1CC2 (stereo unspecified)
Second: OC1(c2ccccc2)CN2CCC1CC2 (stereo unspecified)
The IC50 of the first is lower: 60 nM for the first, over 2500 nM for the second. The first is the more potent here.

Compared with OC1(c2cnc(-c3ccccc3)s2)CN2CCC1CC2 (stereo unspecified), OC(c1ccc(-c2ccccc2)cc1)C1CN2CCC1CC2 (stereo in doubt; 33) is 42-fold higher in IC50: 60 nM for the first, 2500 nM for the second.
